# Measured values reported in ChEMBL document CHEMBL4715736, “Identification of anticancer agents based on the thieno[2,3-b]pyridine and 1H-pyrazole molecular scaffolds” (2016).
# Assays:
# Assay type in all cases: functional
# Conditions in all cases: read-out: Activity
# NCI/ADR-RES = experiment: Growth inhibition of human NCI/ADR-RES cells assessed as cell growth at 10 uM incubated for 48 hrs by sulforhodamine B assay relative to control
# Outline: (§1)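 Submitted to the NCI Developmental Therapeutics Program for the NCI60 human tumour cell line panel. First screen at a single 10 µM concentration. Read-out is growth relative to untreated control cells set at 100%.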
# LOX IMVI = experiment: Growth inhibition of human LOX IMVI cells assessed as cell growth at 10 uM incubated for 48 hrs by sulforhodamine B assay relative to control; outline: as §1
# MCF7 = experiment: Growth inhibition of human MCF7 cells assessed as cell growth at 10 uM incubated for 48 hrs by sulforhodamine B assay relative to control; outline: as §1
# NCI-H23 = experiment: Growth inhibition of human NCI-H23 cells assessed as cell growth at 10 uM incubated for 48 hrs by sulforhodamine B assay relative to control; outline: as §1
# SK-MEL-2 = experiment: Growth inhibition of human SK-MEL-2 cells assessed as cell growth at 10 uM incubated for 48 hrs by sulforhodamine B assay relative to control
# Outline: (§2)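 Run by the NCI Developmental Therapeutics Program as part of its 60-line human tumour panel. Each compound tested at a single 10 µM dose. Growth expressed as % relative to untreated control cells (100%).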
# OVCAR-8 = experiment: Growth inhibition of human OVCAR-8 cells assessed as cell growth at 10 uM incubated for 48 hrs by sulforhodamine B assay relative to control; outline: as §2
# CCRF-CEM = experiment: Growth inhibition of human CCRF-CEM cells assessed as cell growth at 10 uM incubated for 48 hrs by sulforhodamine B assay relative to control
# Outline: (§3)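 NCI Developmental Therapeutics Program NCI60 panel. Compounds that were active in the 10 µM one-dose screen went on to dose–response testing. Growth at each concentration is expressed relative to untreated control (100%). GI50 (concentration giving 50% of maximal inhibition of proliferation) and TGI (concentration giving total growth inhibition) were derived from the curves.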
# KM12 = experiment: Growth inhibition of human KM12 cells assessed as cell growth at 10 uM incubated for 48 hrs by sulforhodamine B assay relative to control; outline: as §1
# SR = experiment: Growth inhibition of human SR cells assessed as cell growth at 10 uM incubated for 48 hrs by sulforhodamine B assay relative to control; outline: as §2
# SK-MEL-28 = experiment: Growth inhibition of human SK-MEL-28 cells assessed as cell growth at 10 uM incubated for 48 hrs by sulforhodamine B assay relative to control; outline: as §2
# HCC 2998 = experiment: Growth inhibition of human HCC 2998 cells assessed as cell growth at 10 uM incubated for 48 hrs by sulforhodamine B assay relative to control; outline: as §3
# NCI-H522 = experiment: Growth inhibition of human NCI-H522 cells assessed as cell growth at 10 uM incubated for 48 hrs by sulforhodamine B assay relative to control; outline: as §1
# MDA-MB-468 = experiment: Growth inhibition of human MDA-MB-468 cells assessed as cell growth at 10 uM incubated for 48 hrs by sulforhodamine B assay relative to control; outline: as §1
# T47D = experiment: Growth inhibition of human T47D cells assessed as cell growth at 10 uM incubated for 48 hrs by sulforhodamine B assay relative to control; outline: as §2
# UACC-62 = experiment: Growth inhibition of human UACC-62 cells assessed as cell growth at 10 uM incubated for 48 hrs by sulforhodamine B assay relative to control; outline: as §2
# NCI-H322M = experiment: Growth inhibition of human NCI-H322M cells assessed as cell growth at 10 uM incubated for 48 hrs by sulforhodamine B assay relative to control; outline: as §1
# RPMI-8226 = experiment: Growth inhibition of human RPMI-8226 cells assessed as cell growth at 10 uM incubated for 48 hrs by sulforhodamine B assay relative to control; outline: as §2
# SN12C = experiment: Growth inhibition of human SN12C cells assessed as cell growth at 10 uM incubated for 48 hrs by sulforhodamine B assay relative to control; outline: as §2
# HOP-92 = experiment: Growth inhibition of human HOP-92 cells assessed as cell growth at 10 uM incubated for 48 hrs by sulforhodamine B assay relative to control; outline: as §1
# TK-10 = experiment: Growth inhibition of human TK-10 cells assessed as cell growth at 10 uM incubated for 48 hrs by sulforhodamine B assay relative to control; outline: as §2
# U-251 = experiment: Growth inhibition of human U-251 cells assessed as cell growth at 10 uM incubated for 48 hrs by sulforhodamine B assay relative to control; outline: as §2
# CAKI-1 = experiment: Growth inhibition of human CAKI-1 cells assessed as cell growth at 10 uM incubated for 48 hrs by sulforhodamine B assay relative to control; outline: as §3
# A498 = experiment: Growth inhibition of human A498 cells assessed as cell growth at 10 uM incubated for 48 hrs by sulforhodamine B assay relative to control; outline: as §3
SMILES,growth at 10 µM (NCI/ADR-RES) [%],growth at 10 µM (LOX IMVI) [%],growth at 10 µM (MCF7) [%],growth at 10 µM (NCI-H23) [%],growth at 10 µM (OVCAR-8) [%],growth at 10 µM (CCRF-CEM) [%],growth at 10 µM (KM12) [%],growth at 10 µM (SR) [%],growth at 10 µM (SK-MEL-28) [%],growth at 10 µM (HCC 2998) [%],growth at 10 µM (MDA-MB-468) [%],growth at 10 µM (T47D) [%],growth at 10 µM (UACC-62) [%],growth at 10 µM (NCI-H322M) [%],growth at 10 µM (RPMI-8226) [%],growth at 10 µM (SN12C) [%],growth at 10 µM (HOP-92) [%],growth at 10 µM (U-251) [%],growth at 10 µM (CAKI-1) [%],growth at 10 µM (A498) [%],other results
CC(=O)Nc1ccc(S(=O)(=O)n2ccc(-c3ccc4c(c3)CCC(C)(C)O4)n2)cc1,56.9,64.1,66.2,56.6,69.4,55.4,67.4,56.4,93.1,83.3,24.9,31.1,62.4,89,43.7,89,69.8,66,48.8,21.9,growth at 10 µM (SK-MEL-2): 53.5%; growth at 10 µM (NCI-H522): 54%; growth at 10 µM (TK-10): 55.1%
COc1ccc(-c2ccn(S(=O)(=O)c3ccc(C)cc3)n2)cc1,78.7,84.2,88.3,67.9,83.4,85.7,89.7,79.2,103,86.9,46.1,48,70.9,96.7,69,86.9,79.9,81.9,69.5,63.2,–
CC1(C)CCc2cc(-c3ccn(S(=O)(=O)c4ccc(Cl)cc4Cl)n3)ccc2O1,96.1,104,86.6,98.1,97,62.4,92.9,77.9,102,99.1,81.5,76.6,72.6,90.5,79,89.6,57.1,87.9,83.8,68.9,growth at 10 µM (SK-MEL-2): 79.7%; growth at 10 µM (NCI-H522): 60.4%; growth at 10 µM (TK-10): 68.7%
COc1ccc(S(=O)(=O)n2ccc(-c3ccc4c(c3)CCC(C)(C)O4)n2)cc1OC,56.5,76.7,64.3,56,74.6,82.2,71.4,60.2,91,78.9,28.4,43.7,63.9,89.5,59,83.1,58.3,79.5,58.3,52.8,growth at 10 µM (SK-MEL-2): 56.1%; growth at 10 µM (NCI-H522): 65.8%; growth at 10 µM (TK-10): 72.1%
CC1(C)CCc2cc(-c3ccn(S(=O)(=O)c4ccccc4)n3)ccc2O1,76,85.2,76.1,75.5,84.3,65.6,71.5,56.7,97.2,83.2,54.6,50.5,73.3,91.7,59.5,98.8,60,72.3,62.9,65.4,–
Cc1cc(C)cc(S(=O)(=O)n2ccc(-c3ccc4c(c3)CCC(C)(C)O4)n2)c1,79,95,81.5,73.6,91,96.3,82.7,76.5,102,88.2,54.6,58.2,73.9,92,73.2,88,78.1,85.6,72.5,63,–
COc1ccc(-c2ccn(S(=O)(=O)c3ccc(OC)cc3)n2)cc1,88.4,88.8,97.9,79.8,89.2,71.3,88.4,57.8,99.2,88.1,59.3,58.8,71.3,98.3,58.7,92.4,38.8,86.6,66.2,50.2,–
COc1ccc(S(=O)(=O)n2ccc(-c3ccc(OC(C)C)cc3)n2)cc1,81.3,94.1,93.8,83.8,94.6,72.6,92,75.7,95.3,103,68.7,72.3,64.1,99.3,70.7,90.6,75.7,95.3,66,48.5,–
CC1(C)CCc2cc(-c3ccn(S(=O)(=O)c4ccc(C(C)(C)C)cc4)n3)ccc2O1,82.5,96.5,95.7,83.8,84.5,74.4,90.5,77.8,92.8,98,52.5,84.9,70.4,95.6,65.1,87.7,73.2,80.8,68.9,68.4,growth at 10 µM (SK-MEL-2): 58.2%; growth at 10 µM (NCI-H522): 66.5%; growth at 10 µM (TK-10): 84.3%
CC1(C)CCc2cc(-c3ccn(S(=O)(=O)c4ccc(C(F)(F)F)cc4)n3)ccc2O1,92.4,98.6,84.9,83.1,90.9,82.8,98,69.8,99.6,94.4,64.2,63.9,83.5,105,76.6,97.3,71.8,89.1,76.7,74.2,–
